# Activity calls are given as the source filed them. The rule behind the calls is not given here.
# Legend:
# [1] = system: MDA-MB-435; assay: Cytotoxicity against human MDA-MB-435 cells assessed as reduction in cell growth at 1 to 10 uM after 48 hrs by MTT assay relative to untreated control; type: functional; parameters: scale not given: the % may be the effect or the level left
# How it was run: (§1)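 Melanoma lines grown at 37 °C in humidified 5% CO2: MDA-MB-435 in DMEM/Ham's F12 1:1 with 10% FCS and antibiotics, SK-MEL-2 in RPMI-1640 with 10% FCS. Cells plated 24 h, then exposed 48 h to 100–0.01 µM (dilutions from fresh 100 µM stock in medium). MTT 0.5 mg/mL added for 4 h, crystals dissolved in EtOH/DMSO 1:1, absorbance read at 540 nm. Mean ± SD of three independent experiments.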
# [2] = target: Mitogen-activated protein kinase kinase kinase kinase 4 (Homo sapiens) (UniProt O95819); assay: Inhibition of human HGK at 10 uM
# How it was run: (§2)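 Kinase selectivity panel of 19 protein tyrosine kinases and 30 serine/threonine kinases, run by a contract lab (CEREP). Each compound was tested at a single dose of 10 μM in duplicate.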
# [3] = target: Cyclin-dependent kinase 1 (Homo sapiens) (UniProt P06493); assay: Inhibition of human CDK1 at 10 uM; how it was run: as §2
# [4] = system: MDA-MB-435; assay: Induction of apoptosis in human MDA-MB-435 cells assessed as chromatin condensation at 5 uM after 20 hrs by Hoechst 33342 staining-based phase-contrast microscopy; type: functional, cell-based
# [5] = system: SK-MEL-2; assay: Cytotoxicity against human SK-MEL-2 cells assessed as cell growth at 10 uM after 48 hrs by MTT assay relative to untreated control; type: functional; settings: SK-MEL-2, 48 h, read-out: Activity; how it was run: as §1
# [6] = system: T47D; assay: Cytotoxicity against human T47D cells after 48 hrs by SRB assay; type: functional
# How it was run: (§3)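 NCI-60 five-dose mode on the full human tumour line panel. Concentrations ran from 100 to 0.01 µM with 48 h continuous exposure. Growth was estimated by SRB protein staining against untreated controls, and IC50 values were derived from the dose–response.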
# [7] = system: BT-549; assay: Cytotoxicity against human BT549 cells after 48 hrs by SRB assay; type: functional; settings: BT-549, 48 h
# How it was run: (§4)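 NCI-60 five-dose testing, 100 to 0.01 µM, under a 48 h continuous-exposure protocol. Growth estimated by SRB protein assay, read spectrophotometrically against untreated controls; IC50 derived from the dose-response.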
# [8] = system: MDA-MB-231; assay: Cytotoxicity against human MDA-MB-231 cells after 48 hrs by SRB assay; type: functional; settings: MDA-MB-231, 48 h
# How it was run: (§5)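 NCI-60 five-dose screen: cells exposed continuously for 48 h across 100 to 0.01 µM. Growth or viability estimated by sulforhodamine B protein staining, read spectrophotometrically against untreated controls; IC50 taken from the dose-response.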
# [9] = system: PC-3; assay: Cytotoxicity against human PC3 cells after 48 hrs by SRB assay; type: functional; settings: PC-3, 48 h; how it was run: as §5
# [10] = system: DU-145; assay: Cytotoxicity against human DU145 cells after 48 hrs by SRB assay; type: functional; settings: DU-145, 48 h; how it was run: as §4
# [11] = system: SN12C; assay: Cytotoxicity against human SN12C cells after 48 hrs by SRB assay; type: functional; how it was run: as §3
# [12] = system: TK-10; assay: Cytotoxicity against human TK10 cells after 48 hrs by SRB assay; type: functional; settings: TK-10, 48 h; how it was run: as §3
# [13] = system: SK-OV-3; assay: Cytotoxicity against human SKOV3 cells after 48 hrs by SRB assay; type: functional; settings: SK-OV-3, 48 h; how it was run: as §3
# [14] = system: SK-MEL-2; assay: Cytotoxicity against human SK-MEL-2 cells after 48 hrs by SRB assay; type: functional; settings: SK-MEL-2, 48 h; how it was run: as §5
# [15] = system: M14; assay: Cytotoxicity against human M14 cells after 48 hrs by SRB assay; type: functional; settings: M14, 48 h; how it was run: as §4
# [16] = system: U-251; assay: Cytotoxicity against human U251 cells after 48 hrs by SRB assay; type: functional; settings: U-251, 48 h; how it was run: as §3
# [17] = system: SNB-75; assay: Cytotoxicity against human SNB75 cells after 48 hrs by SRB assay; type: functional; settings: SNB-75, 48 h; how it was run: as §3
# [18] = system: SF-268; assay: Cytotoxicity against human SF268 cells after 48 hrs by SRB assay; type: functional; settings: SF-268, 48 h; how it was run: as §5
# [19] = system: HT-29; assay: Cytotoxicity against human HT-29 cells after 48 hrs by SRB assay; type: functional; settings: HT-29, 48 h; how it was run: as §4
# [20] = system: HCT-15; assay: Cytotoxicity against human HCT15 cells after 48 hrs by SRB assay; type: functional; settings: HCT-15, 48 h; how it was run: as §4
# [21] = system: HCC 2998; assay: Cytotoxicity against human HCC2998 cells after 48 hrs by SRB assay; type: functional; settings: HCC 2998, 48 h; how it was run: as §4
# [22] = system: NCI-H23; assay: Cytotoxicity against human NCI-H23 cells after 48 hrs by SRB assay; type: functional; settings: NCI-H23, 48 h; how it was run: as §5
# [23] = system: NCI-H322M; assay: Cytotoxicity against human NCI-H322M cells after 48 hrs by SRB assay; type: functional; how it was run: as §5
# [24] = system: RPMI-8226; assay: Cytotoxicity against human RPMI8226 cells after 48 hrs by SRB assay; type: functional; settings: RPMI-8226, 48 h; how it was run: as §5
# [25] = system: SR; assay: Cytotoxicity against human SR cells after 48 hrs by SRB assay; type: functional; how it was run: as §3
# [26] = system: K562; assay: Cytotoxicity against human K562 cells after 48 hrs by SRB assay; type: functional; settings: K562, 48 h; how it was run: as §4
# [27] = system: CCRF-CEM; assay: Cytotoxicity against human CCRF-CEM cells after 48 hrs by SRB assay; type: functional; how it was run: as §4
# [28] = system: HL-60(TB); assay: Cytotoxicity against human HL-60(TB) cells after 48 hrs by SRB assay; type: functional; settings: HL-60, 48 h
# How it was run: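 NCI-60 human tumour cell line panel; continuous 48 h exposure to five concentrations from 100 to 0.01 µM. Cell growth was read spectrophotometrically by sulforhodamine B protein staining against untreated controls, and […] was taken from the dose–response.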
# [29] = read-out: LC50 (the source's name)
# Mitogen-activated protein kinase kinase kinase kinase 4 (Homo sapiens), sequence (O95819 2-1239 limits assumed): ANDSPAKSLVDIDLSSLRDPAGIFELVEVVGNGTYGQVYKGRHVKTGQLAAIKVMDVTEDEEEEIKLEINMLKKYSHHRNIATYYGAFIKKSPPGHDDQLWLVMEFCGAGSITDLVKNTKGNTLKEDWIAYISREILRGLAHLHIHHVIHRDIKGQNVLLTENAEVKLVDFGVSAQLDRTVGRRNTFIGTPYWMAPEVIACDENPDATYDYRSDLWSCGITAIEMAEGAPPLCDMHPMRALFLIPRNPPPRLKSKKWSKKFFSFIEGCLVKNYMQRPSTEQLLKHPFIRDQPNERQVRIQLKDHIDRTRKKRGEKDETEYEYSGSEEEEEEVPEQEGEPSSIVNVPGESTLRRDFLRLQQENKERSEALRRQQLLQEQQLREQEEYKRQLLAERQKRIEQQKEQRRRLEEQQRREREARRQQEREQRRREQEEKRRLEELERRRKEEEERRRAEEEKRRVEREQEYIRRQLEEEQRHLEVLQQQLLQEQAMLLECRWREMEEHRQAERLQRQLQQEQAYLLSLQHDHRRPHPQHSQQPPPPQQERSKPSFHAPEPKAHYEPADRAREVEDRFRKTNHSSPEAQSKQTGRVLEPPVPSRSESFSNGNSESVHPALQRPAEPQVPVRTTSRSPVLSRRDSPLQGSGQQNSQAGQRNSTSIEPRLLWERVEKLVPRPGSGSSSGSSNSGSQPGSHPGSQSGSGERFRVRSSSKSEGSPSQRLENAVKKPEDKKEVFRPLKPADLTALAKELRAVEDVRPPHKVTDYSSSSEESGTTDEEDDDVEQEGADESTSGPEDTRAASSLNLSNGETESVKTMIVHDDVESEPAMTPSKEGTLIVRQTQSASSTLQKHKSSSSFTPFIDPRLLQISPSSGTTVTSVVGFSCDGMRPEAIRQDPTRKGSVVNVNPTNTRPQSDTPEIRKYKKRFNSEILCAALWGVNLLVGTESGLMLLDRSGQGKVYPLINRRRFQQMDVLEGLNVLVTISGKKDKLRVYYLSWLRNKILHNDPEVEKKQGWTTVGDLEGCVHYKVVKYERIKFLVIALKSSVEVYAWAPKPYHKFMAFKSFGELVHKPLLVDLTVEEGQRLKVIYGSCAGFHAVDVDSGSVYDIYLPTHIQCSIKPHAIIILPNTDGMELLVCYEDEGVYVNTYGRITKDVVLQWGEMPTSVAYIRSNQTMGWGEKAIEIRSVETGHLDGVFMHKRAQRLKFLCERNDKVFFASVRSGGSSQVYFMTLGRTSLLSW
# Cyclin-dependent kinase 1 (Homo sapiens), sequence (P06493 whole entry, looked up): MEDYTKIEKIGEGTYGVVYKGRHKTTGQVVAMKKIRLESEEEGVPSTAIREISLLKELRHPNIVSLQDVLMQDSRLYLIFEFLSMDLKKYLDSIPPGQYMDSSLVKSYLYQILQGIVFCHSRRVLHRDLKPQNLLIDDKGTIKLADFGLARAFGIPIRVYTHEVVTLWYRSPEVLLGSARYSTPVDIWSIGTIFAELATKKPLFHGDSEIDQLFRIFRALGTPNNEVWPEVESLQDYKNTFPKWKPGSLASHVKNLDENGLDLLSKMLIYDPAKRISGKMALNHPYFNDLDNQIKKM
smiles,measurement,setting,value
C[C@@H]1NC(c2ccccc2)=Nc2nc3ccccn3c2C1=O,Activity,[1],20%
C[C@@H]1NC(c2ccc(Br)cc2)=Nc2nc3ccccn3c2C1=O,inhibition,[2],50%
same,inhibition,[3],inactive
same,Activity,[4],Active
same,growth at 10 µM,[5],32%
same,GI50,[6],46.2 µM
same,TGI,[6],> 100 µM
same,CC50,[6]; [29],> 100 µM
same,GI50,[7],5.49 µM
same,TGI,[7],> 100 µM
same,CC50,[7]; [29],> 100 µM
same,GI50,[8],6.08 µM
same,TGI,[8],> 100 µM
same,CC50,[8]; [29],> 100 µM
same,GI50,[9],5.7 µM
same,TGI,[9],> 100 µM
same,CC50,[9]; [29],> 100 µM
same,GI50,[10],23.2 µM
same,TGI,[10],> 100 µM
same,CC50,[10]; [29],> 100 µM
same,GI50,[11],17.6 µM
same,TGI,[11],> 100 µM
same,CC50,[11]; [29],> 100 µM
same,GI50,[12],21 µM
same,TGI,[12],> 100 µM
same,CC50,[12]; [29],> 100 µM
same,GI50,[13],4.41 µM
same,TGI,[13],> 100 µM
same,CC50,[13]; [29],> 100 µM
same,GI50,[14],15.7 µM
same,TGI,[14],> 100 µM
same,CC50,[14]; [29],> 100 µM
same,GI50,[15],3.2 µM
same,TGI,[15],48.2 µM
same,CC50,[15]; [29],> 100 µM
same,GI50,[16],6.64 µM
same,TGI,[16],> 100 µM
same,CC50,[16]; [29],> 100 µM
same,GI50,[17],0.7 µM
same,TGI,[17],7.06 µM
same,CC50,[17]; [29],> 100 µM
same,GI50,[18],17.2 µM
same,TGI,[18],> 100 µM
same,CC50,[18]; [29],> 100 µM
same,GI50,[19],3.73 µM
same,TGI,[19],> 100 µM
same,CC50,[19]; [29],> 100 µM
same,GI50,[20],3.64 µM
same,TGI,[20],> 100 µM
same,CC50,[20]; [29],> 100 µM
same,GI50,[21],21.9 µM
same,TGI,[21],> 100 µM
same,CC50,[21]; [29],> 100 µM
same,GI50,[22],25.4 µM
same,TGI,[22],> 100 µM
same,CC50,[22]; [29],> 100 µM
same,GI50,[23],23.6 µM
same,TGI,[23],> 100 µM
same,CC50,[23]; [29],> 100 µM
same,GI50,[24],7.31 µM
same,TGI,[24],> 100 µM
same,CC50,[24]; [29],> 100 µM
same,GI50,[25],2.42 µM
same,TGI,[25],> 100 µM
same,CC50,[25]; [29],> 100 µM
same,GI50,[26],4.13 µM
same,TGI,[26],> 100 µM
same,CC50,[26]; [29],> 100 µM
same,GI50,[27],6.56 µM
same,TGI,[27],> 100 µM
same,CC50,[27]; [29],> 100 µM
same,GI50,[28],6.49 µM
same,TGI,[28],> 100 µM
same,CC50,[28]; [29],> 100 µM

# From ChEMBL document CHEMBL3124806, “Imidazopyridine-fused [1,3]-diazepinones: synthesis and antiproliferative activity” (Eur J Med Chem, 2014)
